# Kir21 block: Kir2.1 (mouse) channel inhibition. HEK293-Kir2.1, FluxOR thallium flux fluorescence; stronger effect = lower value. AID 1672. hit rate 0.85% among 310,000. B-score at 10 µM;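 active means fluorescence ratio B-score at or below minus 3 SD of library scores, with starting-brightness B-score within 2 SD, cut at about -4.2 in these data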;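 further: channel flux triggered by added potassium and thallium sulfate stimulus; B-score of peak minus minimum fluorescence over baseline after thallium stimulus; more negative B-score means stronger Kir2.1 block with less thallium influx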
# hERG rescue: shields human hERG channel from block by proarrhythmic agents | hit rate 0.51% among 310,000 | activation (rescue from dofetilide block), less the hit threshold, % at 10 µM | Q12809 | CHO-hERG, FluxOR thallium flux, dofetilide IC70 present | AID 1511;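 active means activation above the mean of controls blocked by dofetilide plus 5 SD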;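 further: thallium influx through hERG after potassium depolarization seen as dye fluorescence rise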
# KCNK9 inh: blocks the human KCNK9 two-pore domain potassium channel. Q9NPC2. HEK293 KCNK9, FluxOR thallium flux fluorescence; stronger effect = lower value. B-score at 10 µM. hit rate 1.2% among 310,000. AID 488922;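 active means ratio B-score over 3 SD below the library mean, with starting fluorescence within 5 SD of its mean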;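 further: negative B-score means less thallium flux so channel inhibition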
# Target sequence (Q9NPC2 whole entry, looked up, the tested form may be a part): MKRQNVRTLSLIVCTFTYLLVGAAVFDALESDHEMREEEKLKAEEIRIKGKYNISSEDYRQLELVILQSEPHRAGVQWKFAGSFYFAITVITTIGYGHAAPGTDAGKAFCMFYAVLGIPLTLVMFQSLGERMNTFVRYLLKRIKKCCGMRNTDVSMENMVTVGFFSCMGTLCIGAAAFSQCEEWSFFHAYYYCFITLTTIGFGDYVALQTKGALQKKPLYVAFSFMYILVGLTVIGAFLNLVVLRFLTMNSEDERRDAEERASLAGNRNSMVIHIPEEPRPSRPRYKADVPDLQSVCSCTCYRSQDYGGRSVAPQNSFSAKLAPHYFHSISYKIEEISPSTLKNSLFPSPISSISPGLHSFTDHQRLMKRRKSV
# KCNQ1 act: human KCNQ1 channel potentiation or activation. P51787. CHO-K1 KCNQ1, thallium flux FluxOR fluorescence; stronger effect = higher value. B-score at 10 µM. hit rate 0.35% among 310,000;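 active means fluorescence ratio B-score, a plate-corrected score, at least three library SD, with initial intensity B-score within 5 SD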
#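 Test system: CHO-K1 cells stably expressing KCNQ1 / Medium: assay buffer / Also added: depolarizing K+/Tl+ stimulus, K2SO4 and Tl2SO4 each 12.5 mM in 5x stock / Incubation: 90 min dye loading and 20 min compound exposure, both at room temperature / Signal: thallium influx via FluxOR fluorescence, kinetic imaging / Evaluation: B score of baseline-normalized fluorescence ratio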
# KCNK3 inh: human KCNK3 channel inhibition, primary screen; O14649; CHO-KCNK3 thallium flux, FluxOR fluorescence; stronger effect = lower value; B-score at 10 µM; hit rate 0.84% among 340,000; AID 602410;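 active means B-score under library mean minus 4 SD, starting fluorescence ratio at most library mean plus 5 SD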;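 further: more negative B-score means stronger inhibition of thallium flux through KCNK3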
# KCNQ1 block: blocks the human KCNQ1 potassium channel; B-score at 10 µM; hit rate 1.3% among 310,000; CHO-K1 KCNQ1, FluxOR thallium flux fluorescence; stronger effect = higher value;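 active means compounds whose thallium flux B-score, printed positive for inhibition, exceeds three library SD while starting fluorescence stays within three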;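 further: channel opened by potassium depolarization with thallium stimulus after 20 min compound exposure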
# KCNK9 block conf: human KCNK9 inhibitor confirmation; inhibition, % at 10 µM; shares compounds with KCNK9 inh; hit rate 43% among 4,900; HEK293 KCNK9 cells, FluxOR thallium flux fluorescence;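 active means thallium signal inhibited by more than 5 SD of the compound-free buffer control wells, on both duplicate plates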
# Kir2-1 spec: selectivity of KCNK9 modulators against mouse Kir2.1 | inhibition, % at 10 µM | Kir2.1 cells, FluxOR thallium flux fluorescence | shares compounds with KCNK9 inh | AID 492993 | hit rate 4% among 4,900;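 active means thallium signal drop more than 5 SD beyond the mean of the no-compound control wells, seen in both duplicate plates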;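 further: signal is fluorescence rise after thallium addition divided by baseline fluorescence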
# KCNK9 uninduced: second counter-screen for KCNK9 modulators: effect in non-induced cells | shares compounds with KCNK9 inh | non-induced KCNK9-HEK293, FluxOR thallium flux | inhibition, % at 10 µM | hit rate 40% among 4,900 | AID 492997;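 active means thallium signal drop beyond 5 SD of the untreated control mean, on both duplicate plates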
# Hits are given with their value; . = inactive; / = no result shown. In the library only some 3.8% were active in any assay of this set; here they are far more common.
SMILES,Kir21 block,hERG rescue,KCNK9 inh,KCNQ1 act,KCNK3 inh,KCNQ1 block,KCNK9 block conf,Kir2-1 spec,KCNK9 uninduced
O=C(Nc1cccc(-c2cn3ccsc3n2)c1)c1ccccc1,.,.,-9.7,.,.,.,33%,.,.
CCOC(=O)c1ccccc1NC(=S)N1CC(C)CC(C)C1 (centres undefined),.,.,.,.,.,.,.,.,.
CCn1cc(C2=NC(CC(C)C)CO2)c2ccccc21 (centres undefined),.,.,.,.,.,.,.,.,.
COc1ccc(C(C)NC(=O)c2ccccc2)cc1 (centres undefined),.,.,.,.,.,.,/,/,/
c1ccc2c(c1)Sc1ccccc1-n1cnnc1-2,.,.,.,.,.,.,/,/,/
O=C(O)c1ccccc1-c1nc2ccccc2[nH]1,.,.,.,.,.,.,/,/,/
COc1ccc(S(=O)(=O)N2CCCCCC2)cc1C(=O)NCc1ccc(C)cc1,/,/,/,/,.,/,/,/,/
O=C1CCCc2oc3c(cc(NS(=O)(=O)c4ccc5c6c(cccc46)C(=O)N5)c4ccccc43)c21,.,.,.,.,.,.,/,/,/
CCOC(=O)[C@H]1[C@H]2COc3cc(OC)ccc3[C@@H]2N2C(=O)N(c3ccc(Cl)cc3)C(=O)[C@@]12C,.,.,.,.,.,.,/,/,/
COc1ccccc1OCCOCCOc1ccccc1Cl,.,.,.,.,.,.,.,.,.
Cc1ccc(C)c(NC(=S)N/N=C2/CCCCc3ccccc32)c1,.,.,.,.,.,.,.,.,.
O=C(Nc1cccnc1)c1ccc2nc(-c3ccccc3)c(-c3ccccc3)nc2c1,.,.,-10.9,.,.,.,42.0%,.,39.5%
Cc1ccc(S(=O)(=O)N/N=C/c2ccccc2F)cc1[N+](=O)[O-],.,.,.,.,.,.,/,/,/
Cc1ccc(N2C(N)=C(C#N)C(c3cc(CN4CCOCC4)cs3)C3=C2CC(C)(C)CC3=O)cc1 (centres undefined),.,.,.,.,.,.,/,/,/
COc1ccc(C(=O)c2cccc(C(=O)c3ccc(OC)c(C)c3)c2)cc1C,.,.,.,.,.,.,.,.,.
CCOC(=O)c1ccccc1N/C=C/C(=O)c1ccccc1,.,.,-16,.,.,.,69%,.,36%
Cc1nc(CCNC(=O)C2CCC(=O)N(Cc3ccc(Cl)cc3)C2)sc1C (centres undefined),.,.,.,.,.,.,/,/,/
CSc1ccccc1NC(=O)c1cc(S(=O)(=O)N(C)C)ccc1N1CCCC1,.,.,.,.,.,.,.,.,.
CCCCOC(=O)Nc1cc(Cl)ccc1C,.,.,-13.4,.,.,.,32.5%,.,.
COc1ccc(C(=O)C2CCCN(C(=O)c3noc4c3CCCC4)C2)c(C)c1 (centres undefined),.,.,.,.,.,.,.,.,.
CCCCc1noc(-c2c(-c3ccccc3Cl)noc2C)n1,.,.,.,.,.,.,.,.,.
CC(=O)c1ccc(OCc2ncc(C(F)(F)F)cc2Cl)cc1,.,.,.,.,.,.,/,/,/
Cc1ccccc1C(=O)N1CCC(C(=O)OCc2ccccn2)CC1,/,/,/,/,.,/,/,/,/
COc1cccc(N=C2CC(C)(C)CC(=O)/C2=C(/O)c2ccccc2)c1,.,.,.,.,.,.,/,/,/
CCC1Oc2ccccc2N(CC(=O)NCc2cccs2)C1=O (centres undefined),.,.,.,.,.,.,/,/,/
SMILES,Kir21 block,hERG rescue,KCNK9 inh,KCNQ1 act,KCNK3 inh,KCNQ1 block,KCNK9 block conf,Kir2-1 spec,KCNK9 uninduced
COc1ccc(S(=O)(=O)NCC2CCCN(C(=O)CCSC)C2)cc1 (centres undefined),.,.,.,.,.,.,/,/,/
O=C(OCC(=O)N1CCN(Cc2ccccc2)CC1)c1cc(Cl)ccc1[N+](=O)[O-],/,/,/,/,.,/,/,/,/
COc1ccc(CN(C)CC(=O)NC(=O)NCc2ccccc2)c(OC)c1,.,.,.,.,.,.,.,.,.
Cc1cc(C)cc(C(=O)N(CCc2ccccc2)C2CC3CCC(C2)N3C)c1 (centres undefined),.,.,.,.,.,.,.,.,.
c1ccc(C2CCC3(CC2)Oc2ccccc2C2CC(c4cccnc4)=NN23)cc1 (centres undefined),.,.,-9.29,.,/,.,49.5%,.,41.0%
O=C(OCC(=O)c1ccccc1Cl)C1=NN(c2ccccc2)C(=O)CC1,/,/,/,/,.,/,/,/,/
O=C(O)COc1ccccc1C(Nc1cccnc1)c1cc(Cl)c2cccnc2c1O (centres undefined),.,.,.,.,.,.,/,/,/
Cc1nn(Cc2ccccc2)c(Cl)c1C(=O)OCc1nnc(-c2ccc(Cl)cc2)o1,.,.,.,.,.,.,.,.,.
Cc1ccc(NC(=O)N(Cc2cccs2)Cc2cc3cc4c(cc3[nH]c2=O)OCO4)cc1,.,.,.,.,/,.,/,/,/
O=C(c1cc(COc2ccc3ncccc3c2)on1)N1CCC(O)CC1,.,.,.,.,.,.,/,/,/
Cc1ccc(C(=O)COC(=O)CSc2cccc3cccnc23)c(C)c1,.,.,.,.,.,.,.,.,.
O=[N+]([O-])c1cc(Cl)ccc1N1CCN(c2cccc(C(F)(F)F)c2)CC1,.,.,-11.8,.,.,.,75.0%,.,51.0%
CCC(NC(=O)OCc1ccccc1)C(=O)Oc1ccc2ccc(=O)oc2c1 (centres undefined),.,.,.,.,.,.,/,/,/
Cc1ccc(C23CC4CC(CC(C(=O)NN)(C4)C2)C3)cc1,.,.,.,.,.,.,/,/,/
Cc1ccc(NC(=O)COC(=O)c2csc3c2CCC(C)C3)cc1S(=O)(=O)N1CCCCC1 (centres undefined),.,.,-9.22,.,.,.,31.5%,.,.
COc1cccc(CNCCO)c1OCc1ccccc1Cl,.,.,.,.,.,.,/,/,/
O=C(CCCOc1ccc(Cl)cc1Cl)N1CCc2ccccc2C1,.,.,.,.,.,.,.,.,.
S=C(c1c[nH]c2ccc(Br)cc12)N1CCOCC1,.,.,-8.72,.,.,.,50.0%,.,.
Nc1nc(-c2cccs2)c(-c2cccs2)s1,.,.,-8.8,.,.,.,44.0%,.,.
